Results as given in ChEMBL document CHEMBL3580630, “Design and Synthesis of a Screening Library Using the Natural Product Scaffold 3-Chloro-4-hydroxyphenylacetic Acid” (2015).
Active and inactive are the calls of the source. No cut-off for these calls is given here.

Legend:
[1] = tested on: LNCaP; assay: Cytotoxicity against human LNCAP cells assessed as inhibition of cell proliferation at 10 uM after 72 hrs by Alamar blue assay relative to control; assay type: functional
[2] = tested on: Plasmodium falciparum; assay: Antiparasitic activity against asexual intraerythrocytic stage of Plasmodium falciparum 3D7 assessed as inhibition of parasite replication at 10 uM after 72 hrs by DAPI staining-based microscopic analysis relative to control; assay type: functional; conditions: 3D7, 72 h
[3] = tested on: Trypanosoma brucei brucei; assay: Antiparasitic activity against bloodstream form of Trypanosoma brucei brucei 427 assessed as inhibition of parasite replication at 10 uM after 72 hrs by resazurin assay relative to control; assay type: functional; conditions: Trypanosoma brucei, 427, 72 h
[4] = tested on: PC-3; assay: Antilipogenic activity in human PC3 cells assessed as reduction of cellular neutral lipid level at 10 uM after 48 hrs by nile red staining-based fluorescence microscopic analysis relative to control; assay type: functional, cell-based
Outline: (§1)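 Cells were grown 72 h in phenol-red-free RPMI-1640 with 5% CSS, then exposed 48 h to 10 µM compound in 0.3% DMSO. Controls were DMSO alone (negative) and TOFA (positive). Cells were fixed in 4% paraformaldehyde for 20 min on ice, then stained 20 min at room temperature in the dark with 1.0 µg/mL DAPI and 0.25 µg/mL Nile Red in PBS. Imaging was at 10×. Neutral lipids were read in the Cy3 channel and phospholipids in Cy5, as mean fluorescence intensity per cell (~1500 cells/treatment). Statistics used one-way ANOVA with Dunnett's test.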

[5] = tested on: LNCaP; assay: Antilipogenic activity in human LNCAP cells assessed as reduction of cellular phospholipid level at 10 uM after 48 hrs by nile red staining-based fluorescence microscopic analysis relative to control; assay type: functional, cell-based; outline: as §1
[6] = tested on: LNCaP; assay: Antilipogenic activity in human LNCAP cells assessed as reduction of cellular neutral lipid level at 10 uM after 48 hrs by nile red staining-based fluorescence microscopic analysis relative to control; assay type: functional, cell-based; outline: as §1
[7] = tested on: PC-3; assay: Antilipogenic activity in human PC3 cells assessed as reduction of cellular phospholipid level at 10 uM after 48 hrs by nile red staining-based fluorescence microscopic analysis relative to control; assay type: functional, cell-based; outline: as §1

SMILES: O=C(Cc1ccc(O)c(Cl)c1)NCCc1cccc(F)c1
- inhibition at 10 µM [1]: > 50%
- inhibition at 10 µM [2]: > 50%
- inhibition at 10 µM [3]: > 50%

SMILES: O=C(Cc1ccc(O)c(Cl)c1)NCc1ccc(Br)cc1
- inhibition at 10 µM [1]: > 50%
- inhibition at 10 µM [2]: > 50%
- inhibition at 10 µM [3]: > 50%

SMILES: CN(C)CCNC(=O)Cc1ccc(O)c(Cl)c1
- inhibition at 10 µM [1]: > 50%
- inhibition at 10 µM [2]: > 50%
- inhibition at 10 µM [3]: > 50%

SMILES: O=C(Cc1ccc(O)c(Cl)c1)NCc1cccc(F)c1
- Activity [4]: Active
- inhibition at 10 µM [1]: > 50%
- inhibition at 10 µM [2]: > 50%
- inhibition at 10 µM [3]: > 50%
- Activity [5]: Active
- Activity [6]: Active
- Activity [7]: Active

SMILES: O=C(Cc1ccc(O)c(Cl)c1)NCc1ccccc1
- inhibition at 10 µM [1]: > 50%
- inhibition at 10 µM [2]: > 50%
- inhibition at 10 µM [3]: > 50%

SMILES: O=C(Cc1ccc(O)c(Cl)c1)NCCN1CCOCC1
- inhibition at 10 µM [1]: > 50%
- inhibition at 10 µM [2]: > 50%
- inhibition at 10 µM [3]: > 50%

SMILES: O=C(Cc1ccc(O)c(Cl)c1)NCCc1ccccc1
- inhibition at 10 µM [1]: > 50%
- inhibition at 10 µM [2]: > 50%
- inhibition at 10 µM [3]: > 50%

SMILES: O=C(Cc1ccc(O)c(Cl)c1)NCCN1CCNCC1
- inhibition at 10 µM [1]: > 50%
- inhibition at 10 µM [2]: > 50%
- inhibition at 10 µM [3]: > 50%

SMILES: O=C(Cc1ccc(O)c(Cl)c1)NCCc1ccc(Br)cc1
- inhibition at 10 µM [1]: > 50%
- inhibition at 10 µM [2]: > 50%
- inhibition at 10 µM [3]: > 50%

SMILES: O=C(O)Cc1ccc(O)c(Cl)c1
- inhibition at 10 µM [1]: > 50%
- inhibition at 10 µM [2]: > 50%
- inhibition at 10 µM [3]: > 50%

SMILES: CCN(CC)CCCNC(=O)Cc1ccc(O)c(Cl)c1
- inhibition at 10 µM [1]: > 50%
- inhibition at 10 µM [2]: > 50%
- inhibition at 10 µM [3]: > 50%

SMILES: O=C(Cc1ccc(O)c(Cl)c1)NCc1ccc(Cl)cc1
- inhibition at 10 µM [1]: > 50%
- inhibition at 10 µM [2]: > 50%
- inhibition at 10 µM [3]: > 50%

SMILES: O=C(Cc1ccc(O)c(Cl)c1)NCCc1ccc(F)cc1
- inhibition at 10 µM [1]: > 50%
- inhibition at 10 µM [2]: > 50%
- inhibition at 10 µM [3]: > 50%

SMILES: O=C(Cc1ccc(O)c(Cl)c1)NCc1ccccc1F
- Activity [4]: Active
- inhibition at 10 µM [1]: > 50%
- inhibition at 10 µM [2]: > 50%
- inhibition at 10 µM [3]: > 50%
- Activity [5]: Active
- Activity [6]: Active
- Activity [7]: Active

SMILES: O=C(Cc1ccc(O)c(Cl)c1)NCCc1ccccn1
- inhibition at 10 µM [1]: > 50%
- inhibition at 10 µM [2]: > 50%
- inhibition at 10 µM [3]: > 50%

SMILES: O=C(Cc1ccc(O)c(Cl)c1)NCCc1ccccc1F
- inhibition at 10 µM [1]: > 50%
- inhibition at 10 µM [2]: > 50%
- inhibition at 10 µM [3]: > 50%

SMILES: O=C(Cc1ccc(O)c(Cl)c1)NCc1ccc(F)cc1
- Activity [4]: Active
- inhibition at 10 µM [1]: > 50%
- inhibition at 10 µM [2]: > 50%
- inhibition at 10 µM [3]: > 50%
- Activity [5]: Active
- Activity [6]: Active
- Activity [7]: Active

SMILES: O=C(Cc1ccc(O)c(Cl)c1)NCCc1ccc(Cl)cc1
- inhibition at 10 µM [1]: > 50%
- inhibition at 10 µM [2]: > 50%
- inhibition at 10 µM [3]: > 50%

SMILES: COC(=O)Cc1ccc(O)c(Cl)c1
- inhibition at 10 µM [1]: > 50%
- inhibition at 10 µM [2]: > 50%
- inhibition at 10 µM [3]: > 50%

SMILES: CC(C)CCNC(=O)Cc1ccc(O)c(Cl)c1
- inhibition at 10 µM [1]: > 50%
- inhibition at 10 µM [2]: > 50%
- inhibition at 10 µM [3]: > 50%

SMILES: CN(C)CCCNC(=O)Cc1ccc(O)c(Cl)c1
- inhibition at 10 µM [1]: > 50%
- inhibition at 10 µM [2]: > 50%
- inhibition at 10 µM [3]: > 50%

SMILES: CCN(CC)CCNC(=O)Cc1ccc(O)c(Cl)c1
- inhibition at 10 µM [1]: > 50%
- inhibition at 10 µM [2]: > 50%
- inhibition at 10 µM [3]: > 50%

SMILES: CCCCCCCCCCCCCCOc1ccc(C(=O)O)o1
- Activity [4]: Active
- Activity [5]: inactive
- Activity [6]: Active
- Activity [7]: inactive
